Results on two compounds are retold here after ChEMBL document CHEMBL1150310, “Development of novel water-soluble photocleavable protective group and its application for design of photoresponsive paclitaxel prodrugs” (Bioorg Med Chem, 2008).

Common to all, as to format: physicochemical
Data set [1] in a line: Stability in solid state at -20 degC after 4 months. The settings on record: 2922 h.
A short description of data set [2]: Stability in phosphate-buffered saline at pH 7.4 at 4 degC after 1 month. Conditions: buffer, pH 7.4, 730.5 h.
Data set [3] can be described thus: Photostability in phosphate-buffered saline assessed as paclitaxel release at pH 7.4 after irradiation with UV laser of 355 nm, 10 Hzm 5 mJ irradiation. The settings on record: buffer. Summed up: (§1)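 The conversion profile was measured in 10 mM PBS (pH 7.4) under pulsed UV laser irradiation (355 nm, 10 Hz, 5 mJ). The released isotaxel then undergoes spontaneous O–N intramolecular acyl migration to give paclitaxel.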

Data set [4] can be described thus: Photostability in phosphate-buffered saline assessed as paclitaxel release at pH 7.4 after 4 mins of irradiation with UV laser of 355 nm, 10 Hzm 5 mJ irradiation. Conditions: buffer, pH 7.4, 4 min. Summed up: as §1
Data set [5] can be described thus: Photostability in phosphate-buffered saline assessed as paclitaxel release at pH 7.4 after 4 mins of irradiation with UV light of 365 nm, 6W irradiation. Conditions: buffer, pH 7.4, 4 min. Summed up: (§2)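 Prodrug, coumarin or parent drug, as a 2 mM DMSO stock, was diluted 3:297 into 10 mM PBS (pH 7.4). It was irradiated at room temperature with a 365 nm, 6 W UV lamp, and conversion was followed by HPLC.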

A short description of data set [6]: Photostability in phosphate-buffered saline assessed as 7-[Bis-[2-[[2-(dimethylamino)ethyl]amino]-2-oxoethyl]amino]-4-(hydroxymethyl) coumarin hydrochloride release at pH 7.4 after 1 hr of irradiation with UV light of 365 nm, 6W irradiation. The settings on record: buffer, pH 7.4, 1 h. Summed up: as §2
Data set [7] is described as follows: Solubility in water at 15 degC. The settings on record: in the assay text read “25 degC” for “15 degC”. Summed up: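 The filtrate of the aqueous preparation was analysed by RP-HPLC. Water solubility was quantified against a calibration curve built from standard solutions of known prodrug amounts.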

A word on the solubility: it is the concentration that dissolves in the medium under given conditions. A low value points to little dissolved substance.

The structures appear in SMILES notation. Converted amounts (≈) assume the structure as drawn.

Take `CC(=O)O[C@H]1C(=O)[C@@]2(C)[C@H]([C@H](OC(=O)c3ccccc3)[C@]3(O)C[C@H](OC(=O)[C@H](OC(=O)c4ccccc4)[C@@H](NC(=O)OCc4cc(=O)oc5cc(N(CC(=O)NCCN(C)C)CC(=O)NCCN(C)C)ccc45)c4ccccc4)C(C)=C1C3(C)C)[C@]1(OC(C)=O)CO[C@@H]1C[C@@H]2O.Cl`: the Stability result in data set [1] and in data set [2] was “Stable” in each case. Also, the t1/2 in data set [3] came to 15.1 min. Besides, the Activity in data set [4] was 24%; in data set [5], 69%; in data set [6], 11%. For the same compound, in data set [7], the solubility was > 100000 µg/mL.

As to `CC(=O)O[C@H]1C(=O)[C@@]2(C)[C@H]([C@H](OC(=O)c3ccccc3)[C@]3(O)C[C@H](OC(=O)[C@H](OC(=O)c4ccccc4)[C@@H](N)c4ccccc4)C(C)=C1C3(C)C)[C@]1(OC(C)=O)CO[C@@H]1C[C@@H]2O` [ISOTAXEL], in data set [7], the concentration in solution (solubility) was 450 µg/mL (≈ 527 µM).
